The source made the active and inactive calls. The rule behind the calls is not given here.
What was measured:
[1] = tested on: Brain; experiment: Effect on oxidative phosphorylation efficiency in C57BL/6 mouse brain mitochondria assessed as ADP/O ratio at 3.3 uM using glutamate (reference value: 2.3 +/- 0.3); type: ADME
[2] = tested on: Lipid bilayer; experiment: Binding affinity to DPPC membrane assessed as appearance of disordered membrane structure at […] at 25 degC by SAXD analysis
In short: (§1)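 DPPC (2 mg) with compound at 10:1 lipid:compound molar ratio, hydrated in 100 mM NaCl, 25 mM Hepes pH 7.4, vortexed at 55 °C to form multilamellar vesicles. Small- and wide-angle X-ray diffraction at 25 and 50 °C; 10 min equilibration, 10 min exposure; d-spacings and chain packing read from reflections.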

[3] = tested on: Brain; experiment: Effect on oxidative phosphorylation efficiency in C57BL/6 mouse brain mitochondria assessed as respiratory control ratio at 3.3 uM using succinate as substrate (reference value: 2.3 +/- 0.2); type: ADME
[4] = Neuroprotective activity against tetracycline removal-induced cytotoxicity in human MC65 cells assessed as increase in cell viability after 72 hrs by MTT assay; type: functional, cell-based; details: MC65, 72 h
In short: (§2)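 MC65 cells kept in DMEM/10% FBS with 1 µg/mL tetracycline and G418. Cells washed twice with PBS, seeded in Opti-MEM at 4×10^4/well without tetracycline, given compound (0.3 µM, alone or in combination), 72 h at 37 °C. MTT added for 4 h, formazan dissolved in DMSO, A570 read. Viability as % of +TC controls; six replicates, ≥3 independent runs.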

[5] = tested on: Brain; experiment: Effect on oxidative phosphorylation efficiency in C57BL/6 mouse brain mitochondria assessed as respiratory control ratio using glutamate at 3.3 uM (reference value: 3.8 +/- 0.5); type: ADME
[6] = tested on: Lipid bilayer; experiment: Binding affinity to DPPC membrane assessed as shift in onset of transition temperature at 40:1 […] molar ratio by differential scanning calorimetry
In short: (§3)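 Multilamellar DPPC vesicles (2 mg lipid) with compound at various lipid:compound molar ratios (40:1 up to 5:1) in 100 mM NaCl, 25 mM Hepes pH 7.4, made by vortexing at 55 °C. Samples degassed 10 min, buffer as reference. DSC scans 10–60 °C at 60 °C/h. Traces normalized to DPPC content. Onset (Tc), completion temperature and enthalpy taken from thermograms.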

[7] = tested on: Lipid bilayer; experiment: Binding affinity to DPPC membrane assessed as phase separation in membrane structure at […] at 50 degC by SAXD analysis; in short: as §1
[8] = tested on: Lipid bilayer; experiment: Binding affinity to DPPC membrane assessed as appearance of disordered membrane structure at […] at 25 degC by WAXD analysis; details: in the assay text read “SAXD analysis” for “WAXD analysis”; in short: as §1
[9] = tested on: Lipid bilayer; experiment: Binding affinity to DPPC membrane assessed as change in enthalpy by differential scanning calorimetry (reference value: 8.7 kcal/mol); in short: as §3
[10] = tested on: Brain; experiment: Effect on oxidative phosphorylation efficiency in C57BL/6 mouse brain mitochondria assessed as ADP/O ratio at 3.3 uM using succinate as substrate (reference value: 1.3 +/- 0.2); type: ADME
[11] = tested on: N2a; experiment: Neuroprotective activity in mouse N2A cells assessed as increase in neurite outgrowth at 0.3 uM after 48 hrs by fluorescent microscopic method; type: functional, cell-based
In short: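 N2a cells seeded at 1×10^4/well in MEM with 0.5% FBS plus compound (0.3 µM) for 48 h. Neurite outgrowth stain, then fluorescence imaging at 10× (20 images per well). Average neurite length quantified; mean ± SEM, n=3.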

[12] = tested on: MC65; experiment: Neuroprotective activity against tetracycline removal-induced cytotoxicity in human MC65 cells assessed as increase in cell viability at 0.3 uM after 72 hrs by MTT assay; type: functional, cell-based; in short: as §2
[13] = tested on: Brain; experiment: Effect on oxidative phosphorylation efficiency in C57BL/6 mouse brain mitochondria assessed as change in state 4 respiratory rate of succinate at 3.3 uM; type: ADME
[14] = Effect on electron transport chain mitochondrial complex-2 activity in C57BL/6 mouse brain mitochondria assessed as change in rate of oxidation of DCPIP at 3.3 uM using succinate as substrate in presence of decylubiquinone by spectrophotometry; type: ADME
In short: (§4)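 Frozen-thawed C57BL/6 mouse brain mitochondria solubilized in 5% cholate (pH 7.2), diluted in KME buffer (100 mM KCl, 50 mM MOPS, 1 mM EGTA), treated with compound at 3.3 µM. Complex I: NADH consumption at 340 nm with 100 µM antimycin A, 1 mM decylubiquinone, 150 µM NADH, 40 µg/mL protein, ± 7.5 µM rotenone. Complex IV taken after background subtraction. Mean ± SEM, n=4.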

[15] = tested on: Lipid bilayer; experiment: Binding affinity to DPPC membrane assessed as phase transition completion temperature at 5:1 […] molar ratio by differential scanning calorimetry (reference value: 43.1 degC); in short: as §3
[16] = tested on: Brain; experiment: Effect on oxidative phosphorylation efficiency in C57BL/6 mouse brain mitochondria assessed as change in state 3 respiratory rate of glutamate at 3.3 uM relative to control; type: ADME
[17] = tested on: Cortical neurone; experiment: Neuroprotective activity in E17 rat primary cortical neurons assessed as increase in neurite outgrowth after 4 days by DAPI-staining based assay; type: functional, cell-based
In short: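 Rat E17 cortical neurons on poly-D-lysine coverslips (2×10^4/well) in neurobasal/B27/Glutamax, treated with DMSO or compound from DIV1. Fixed at DIV5 in 4% PFA; neurites immunostained for beta III tubulin, nuclei with DAPI.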

[18] = tested on: Brain; experiment: Effect on oxidative phosphorylation efficiency in C57BL/6 mouse brain mitochondria assessed as decrease in ADP-stimulated respiratory rate of glutamate at 3.3 uM; type: ADME
[19] = Effect on electron transport chain mitochondrial complex-1 activity in C57BL/6 mouse brain mitochondria assessed as change in rate of NADH consumption at 3.3 uM in presence of antimycin A/decylubiquinone by spectrophotometry; type: ADME; in short: as §4
[20] = tested on: Brain; experiment: Effect on oxidative phosphorylation efficiency in C57BL/6 mouse brain mitochondria assessed as change in state 3 respiratory rate of succinate at 3.3 uM; type: ADME
[21] = Effect on electron transport chain mitochondrial complex-3 activity in C57BL/6 mouse brain mitochondria assessed as change in initial rate of reduction of cytochrome C at 3.3 uM in presence of decylubiquinone by spectrophotometry; type: ADME; in short: as §4
[22] = Effect on electron transport chain mitochondrial complex-4 activity in C57BL/6 mouse brain mitochondria assessed as change in first-order rate of consumption of reduced cytochrome C at 3.3 uM measured over 7.5 mins by spectrophotometry; type: ADME; details: 0.125 h; in short: as §4
[23] = tested on: Lipid bilayer; experiment: Binding affinity to DPPC membrane assessed as increase in membrane thickness at […] at 50 degC by SAXD analysis; in short: as §1

Structure (SMILES) | Ratio [1] | Activity [2] | Ratio [3] | Ratio [5] | Activity [6] | Activity [8] | deltaH [9] | Ratio [10] | EC50 [4] | Activity [11] | further results
COc1cc(/C=C/C(=O)/C(Cc2cn(CCCCCCNC(=O)COCC(=O)NCCCCN[C@H]3CC[C@@]4(C)C(=CC[C@H]5[C@@H]6CC[C@H]([C@H](C)CCCC(C)C)[C@@]6(C)CC[C@@H]54)C3)nn2)=C(O)/C=C/c2ccc(O)c(OC)c2)ccc1O | – | – | – | – | – | – | – | – | 212 nM | – | –
COc1cc(/C=C/C(=O)/C(Cc2cn(CCCCCCNC(=O)COCC(=O)NCCCCO[C@H]3CC[C@@]4(C)C(=CC[C@H]5[C@@H]6C[C@@H]7O[C@]8(CC[C@@H](C)CO8)[C@@H](C)[C@@H]7[C@@]6(C)CC[C@@H]54)C3)nn2)=C(O)/C=C/c2ccc(O)c(OC)c2)ccc1O | – | – | – | – | – | – | – | – | 30.3 nM | Active | Activity [17]: Active
COc1cc(/C=C/C(=O)/C(Cc2cn(CCCCCCNC(=O)COCC(=O)NCCCCO[C@H]3CC[C@@]4(C)C(=CC[C@H]5[C@@H]6CC[C@H]([C@H](C)CCCC(C)C)[C@@]6(C)CC[C@@H]54)C3)nn2)=C(O)/C=C/c2ccc(O)c(OC)c2)ccc1O | – | – | – | – | – | – | – | – | 1850 nM | – | –

Now from value to compound, other results behind:

Ratio [1] | Activity [2] | Ratio [3] | Ratio [5] | Activity [6] | Activity [8] | deltaH [9] | Ratio [10] | Structure (SMILES) | EC50 [4] | Activity [11] | further results
2.4 | Active | 2.4 | 4.4 | Active | Active | 3 to 5 kcal/mol | 1.2 | COc1cc(/C=C/C(=O)/C(Cc2cn(CCNC(=O)COCC(=O)NCCCCO[C@H]3CC[C@@]4(C)C(=CC[C@H]5[C@@H]6CC[C@H]([C@H](C)CCCC(C)C)[C@@]6(C)CC[C@@H]54)C3)nn2)=C(O)/C=C/c2ccc(O)c(OC)c2)ccc1O | 296 nM | – | Activity [7]: Active
– | – | 1.2 | – | – | – | – | – | CCCCNC(=O)COCC(=O)NCCn1cc(C/C(C(=O)/C=C/c2ccc(O)c(OC)c2)=C(O)\C=C\c2ccc(O)c(OC)c2)nn1 | – | inactive | Activity [12]: inactive
2.3 | Active | 2.1 | 3.9 | Active | Active | 3 to 5 kcal/mol | 1.1 | COc1cc(/C=C/C(=O)/C(Cc2cn(CCNC(=O)COCC(=O)NCCCCO[C@H]3CC[C@@]4(C)C(=CC[C@H]5[C@@H]6C[C@@H]7O[C@]8(CC[C@@H](C)CO8)[C@@H](C)[C@@H]7[C@@]6(C)CC[C@@H]54)C3)nn2)=C(O)/C=C/c2ccc(O)c(OC)c2)ccc1O | 8.3 nM | Active | Activity [13]: Non-Toxic; Activity [14]: Not Active; T [15]: 42.4 °C; Activity [16]: 11.5%; Activity [17]: Active; Activity [7]: Active; Activity [18]: Toxic; Activity [19]: Not Active; Activity [20]: Non-Toxic; Activity [21]: Not Active; Activity [22]: Not Active
2.4 | Active | 2.6 | 3.9 | Active | Active | 3 to 5 kcal/mol | 1.1 | COc1cc(/C=C/C(=O)/C(Cc2cn(CCNC(=O)COCC(=O)NCCCCN[C@H]3CC[C@@]4(C)C(=CC[C@H]5[C@@H]6CC[C@H]([C@H](C)CCCC(C)C)[C@@]6(C)CC[C@@H]54)C3)nn2)=C(O)/C=C/c2ccc(O)c(OC)c2)ccc1O | 56.5 nM | – | T [15]: 42.4 °C; Activity [23]: Active

Source: ChEMBL document CHEMBL4020820, “Insights into the Impact of a Membrane-Anchoring Moiety on the Biological Activities of Bivalent Compounds As Potential Neuroprotectants for Alzheimer's Disease” (J Med Chem, 2018)
